Reference: ChEMBL document CHEMBL1914441, “Discovery and optimization of a biphenylacetic acid series of prostaglandin D2 receptor DP2 antagonists with efficacy in a murine model of allergic rhinitis” (Bioorg Med Chem Lett, 2011)
The source made the active and inactive calls. The calls are words filed in the database; no cut-off is given here.

Columns and labels:
[1] = molecular target: T1, Prostaglandin D2 receptor 2 (Homo sapiens, UniProt Q9Y5Y4); assay: Displacement of [3H]-PGD2 from human prostanoid DP2 receptor expressed in human 293T cells by liquid scintillation counting; format: cell-based
T1 sequence (Q9Y5Y4 whole entry): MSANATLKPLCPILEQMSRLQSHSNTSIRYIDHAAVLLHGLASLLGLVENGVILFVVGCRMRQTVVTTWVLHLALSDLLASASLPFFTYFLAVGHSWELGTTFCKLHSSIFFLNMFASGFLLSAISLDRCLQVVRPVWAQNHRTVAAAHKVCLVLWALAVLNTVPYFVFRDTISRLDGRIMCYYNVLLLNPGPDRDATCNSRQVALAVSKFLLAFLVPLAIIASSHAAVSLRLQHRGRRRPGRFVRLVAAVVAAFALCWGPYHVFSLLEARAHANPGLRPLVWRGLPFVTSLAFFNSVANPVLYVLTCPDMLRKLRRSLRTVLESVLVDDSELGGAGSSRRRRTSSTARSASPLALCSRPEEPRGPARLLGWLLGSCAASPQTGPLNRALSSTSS
Outline: (§1)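 Membranes from 293 cells stably expressing human DP2 were incubated with [³H]-PGD₂ across increasing compound concentrations. Membranes were harvested and washed, and bound radioactivity was counted. The IC50 is the concentration giving 50% inhibition of [³H]-PGD₂ binding. The assay was run without and with 0.2% human serum albumin to gauge protein shift. Mean of at least three experiments.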

[2] = molecular target: T1, Prostaglandin D2 receptor 2; assay: Displacement of [3H]-PGD2 from human prostanoid DP2 receptor expressed in human 293T cells by liquid scintillation counting in presence of 0.2 % human serum albumin; format: cell-based; outline: as §1
[3] = molecular target: T2, Prostaglandin D2 receptor (Homo sapiens, UniProt Q13258); assay: Displacement of [3H]-PGD2 from human DP1 receptor expressed in human platelet membranes; format: cell membranes
T2 sequence (Q13258 whole entry): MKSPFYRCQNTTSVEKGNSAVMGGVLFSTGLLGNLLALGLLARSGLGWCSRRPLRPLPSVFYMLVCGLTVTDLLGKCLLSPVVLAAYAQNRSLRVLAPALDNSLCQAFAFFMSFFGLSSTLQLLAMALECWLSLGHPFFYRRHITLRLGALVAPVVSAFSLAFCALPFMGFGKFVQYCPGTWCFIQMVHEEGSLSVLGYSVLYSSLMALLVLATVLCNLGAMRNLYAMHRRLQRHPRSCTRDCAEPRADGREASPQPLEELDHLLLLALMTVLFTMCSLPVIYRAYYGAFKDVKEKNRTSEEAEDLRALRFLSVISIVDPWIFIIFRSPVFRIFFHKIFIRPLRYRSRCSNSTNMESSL

[4] = molecular target: T3, Thromboxane A2 receptor (Homo sapiens, UniProt P21731); assay: Displacement of [3H]-SQ-29,548 from human TP receptor expressed in human platelet membranes; format: cell membranes
T3 sequence (P21731 whole entry): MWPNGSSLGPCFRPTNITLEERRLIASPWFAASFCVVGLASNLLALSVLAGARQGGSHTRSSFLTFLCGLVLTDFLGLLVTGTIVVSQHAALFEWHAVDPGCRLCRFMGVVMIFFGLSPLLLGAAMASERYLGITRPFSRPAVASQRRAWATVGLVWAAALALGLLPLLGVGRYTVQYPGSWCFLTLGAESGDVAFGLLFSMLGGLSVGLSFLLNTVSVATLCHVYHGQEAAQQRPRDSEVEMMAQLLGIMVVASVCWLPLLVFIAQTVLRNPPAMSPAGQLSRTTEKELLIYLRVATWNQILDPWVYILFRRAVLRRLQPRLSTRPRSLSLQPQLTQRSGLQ
Outline: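 TP binding was measured with human platelet membranes and ³H-SQ-29,548 as radioligand.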

[5] = molecular target: Prostacyclin receptor (Homo sapiens, UniProt P43119); assay: Displacement of [3H]-iloprost from human prostanoid IP receptor expressed in human 293T cells membranes; format: cell membranes
Outline: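 IP binding was measured with membranes from hIP/293 cells and ³H-iloprost as radioligand.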

[6] = molecular target: Cytochrome P450 3A4 (Homo sapiens, UniProt P08684); assay: Inhibition of human CYP3A4; format: ADME
[7] = molecular target: Cytochrome P450 2C9 (Homo sapiens, UniProt P11712); assay: Inhibition of human CYP2C9; format: ADME
[8] = molecular target: Cytochrome P450 2D6 (Homo sapiens, UniProt P10635); assay: Inhibition of human CYP2D6; format: ADME
[9] = molecular target: hERG (KCNH2) (Homo sapiens, UniProt Q12809); assay: Inhibition of human ERG at 10 uM by patch clamp assay
Outline: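 hERG inhibition was measured by patch clamp, performed by an external contract laboratory.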

[10] = Half life in rat at 2 mg/kg, iv; format: ADME, organism-based; set-up: dose 2 mg/kg, route intravenous; settings: in vivo
Outline: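 Rat dosing used the sodium salt, given IV at 2 mpk in water.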

[11] = Half life in dog at 2 mg/kg, iv and 5 mg/kg, po; format: ADME, organism-based, Canis lupus familiaris; settings: in vivo
Outline: (§2)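 Dog dosing used the sodium salt, given IV at 2 mpk in saline and PO at 5 mpk in 0.5% Methocel.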

[12] = Oral bioavailability in dog at 5 mg/kg; format: ADME, organism-based, Canis lupus familiaris; settings: in vivo; outline: as §2
[13] = system: Mus musculus; assay: Antiallergic effect in ovalbumin-sensitized BALB/c mouse allergic rhinitis model assessed as reduction in sneezing symptoms at 10 mg/kg, po administered 1 hr prior to OVA challenge on days 31 and 32 measured for 8 mins immediately after OVA challenge on day 32; format: functional, organism-based; set-up: dose 10 mg/kg
Outline: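 Female BALB/c mice sensitized with intraperitoneal OVA (10 µg in Alum) on days 0 and 7, then given nasal OVA challenge. Compound or water vehicle was dosed orally 1 h before challenge on days 31 and 32 only. Sneezing was counted over an 8 min session immediately after the day 32 challenge. n = 4–10 mice per group, means ± SEM, Dunnett's test after ANOVA versus vehicle.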

[14] = Oral bioavailability in rat at 10 mg/kg; settings: in vivo

Cytochrome P450 2C9, sequence (P11712 whole entry): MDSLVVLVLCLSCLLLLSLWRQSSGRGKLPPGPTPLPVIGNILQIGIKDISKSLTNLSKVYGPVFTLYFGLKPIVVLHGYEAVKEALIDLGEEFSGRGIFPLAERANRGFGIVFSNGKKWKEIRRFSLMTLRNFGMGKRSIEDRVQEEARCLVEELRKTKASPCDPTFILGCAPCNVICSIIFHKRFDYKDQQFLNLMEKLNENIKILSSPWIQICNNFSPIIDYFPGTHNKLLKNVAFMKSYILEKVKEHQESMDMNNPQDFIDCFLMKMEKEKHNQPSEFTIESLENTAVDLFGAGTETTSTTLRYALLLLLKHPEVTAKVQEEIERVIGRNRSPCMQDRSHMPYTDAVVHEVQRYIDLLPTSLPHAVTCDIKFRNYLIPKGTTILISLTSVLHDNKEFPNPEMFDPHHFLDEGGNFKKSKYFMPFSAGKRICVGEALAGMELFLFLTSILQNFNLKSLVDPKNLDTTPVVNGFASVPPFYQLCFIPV
Cytochrome P450 3A4, sequence (P08684 whole entry): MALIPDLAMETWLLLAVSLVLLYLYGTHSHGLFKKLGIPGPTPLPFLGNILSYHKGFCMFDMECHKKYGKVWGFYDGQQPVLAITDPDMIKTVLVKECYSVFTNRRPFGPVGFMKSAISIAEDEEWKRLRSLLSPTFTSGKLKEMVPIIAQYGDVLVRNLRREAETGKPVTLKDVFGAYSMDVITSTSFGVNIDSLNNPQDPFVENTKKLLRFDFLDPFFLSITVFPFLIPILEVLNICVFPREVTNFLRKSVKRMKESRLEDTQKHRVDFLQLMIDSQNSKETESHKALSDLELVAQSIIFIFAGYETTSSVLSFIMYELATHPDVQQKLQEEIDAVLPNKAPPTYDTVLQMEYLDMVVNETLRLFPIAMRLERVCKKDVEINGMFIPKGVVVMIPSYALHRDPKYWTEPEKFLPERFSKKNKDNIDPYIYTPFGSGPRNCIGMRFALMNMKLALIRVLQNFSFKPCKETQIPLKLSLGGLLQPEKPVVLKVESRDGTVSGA
hERG (KCNH2), sequence (Q12809 whole entry): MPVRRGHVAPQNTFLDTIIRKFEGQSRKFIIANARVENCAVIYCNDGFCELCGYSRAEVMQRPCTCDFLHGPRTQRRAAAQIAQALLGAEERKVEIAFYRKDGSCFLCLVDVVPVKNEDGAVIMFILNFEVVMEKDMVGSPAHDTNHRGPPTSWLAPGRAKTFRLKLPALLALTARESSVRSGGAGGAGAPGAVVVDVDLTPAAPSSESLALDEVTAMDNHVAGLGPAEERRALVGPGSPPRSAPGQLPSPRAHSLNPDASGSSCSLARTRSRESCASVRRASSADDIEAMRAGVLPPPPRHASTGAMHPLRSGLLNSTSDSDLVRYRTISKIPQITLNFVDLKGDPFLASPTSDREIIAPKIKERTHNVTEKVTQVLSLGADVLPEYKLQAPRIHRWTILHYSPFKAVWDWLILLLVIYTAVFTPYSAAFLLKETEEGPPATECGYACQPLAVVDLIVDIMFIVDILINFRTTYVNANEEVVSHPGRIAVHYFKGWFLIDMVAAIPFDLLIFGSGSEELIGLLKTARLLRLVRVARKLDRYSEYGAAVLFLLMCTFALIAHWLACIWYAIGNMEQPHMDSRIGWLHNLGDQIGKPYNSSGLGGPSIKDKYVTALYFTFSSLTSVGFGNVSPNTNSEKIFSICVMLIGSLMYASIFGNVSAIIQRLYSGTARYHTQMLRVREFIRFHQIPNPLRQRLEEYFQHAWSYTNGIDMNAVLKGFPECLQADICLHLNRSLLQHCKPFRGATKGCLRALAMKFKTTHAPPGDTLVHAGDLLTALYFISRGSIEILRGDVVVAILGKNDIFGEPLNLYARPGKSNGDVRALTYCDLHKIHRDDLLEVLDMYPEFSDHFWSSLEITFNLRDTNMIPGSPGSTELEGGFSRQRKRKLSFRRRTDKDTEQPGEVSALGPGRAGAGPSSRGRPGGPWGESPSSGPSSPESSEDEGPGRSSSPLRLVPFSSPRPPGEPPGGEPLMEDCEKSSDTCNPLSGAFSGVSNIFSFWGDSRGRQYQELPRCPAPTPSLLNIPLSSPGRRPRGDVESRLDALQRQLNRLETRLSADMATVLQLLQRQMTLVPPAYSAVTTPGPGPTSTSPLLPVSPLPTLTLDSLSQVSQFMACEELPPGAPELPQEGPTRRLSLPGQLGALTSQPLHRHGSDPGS
Cytochrome P450 2D6, sequence (P10635 whole entry): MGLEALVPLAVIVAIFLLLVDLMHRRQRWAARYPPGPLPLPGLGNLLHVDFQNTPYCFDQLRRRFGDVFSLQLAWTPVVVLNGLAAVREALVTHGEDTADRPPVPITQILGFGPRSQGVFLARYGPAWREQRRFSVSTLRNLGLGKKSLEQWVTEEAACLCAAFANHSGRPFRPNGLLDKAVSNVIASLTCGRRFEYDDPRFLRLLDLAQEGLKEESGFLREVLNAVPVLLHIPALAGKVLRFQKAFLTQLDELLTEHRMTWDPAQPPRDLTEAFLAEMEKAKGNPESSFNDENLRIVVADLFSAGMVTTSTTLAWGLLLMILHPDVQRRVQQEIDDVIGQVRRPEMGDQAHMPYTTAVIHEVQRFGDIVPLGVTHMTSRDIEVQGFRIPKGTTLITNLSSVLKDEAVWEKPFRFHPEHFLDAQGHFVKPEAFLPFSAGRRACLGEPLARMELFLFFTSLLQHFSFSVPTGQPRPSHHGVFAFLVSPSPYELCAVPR
Prostacyclin receptor, sequence (P43119 whole entry): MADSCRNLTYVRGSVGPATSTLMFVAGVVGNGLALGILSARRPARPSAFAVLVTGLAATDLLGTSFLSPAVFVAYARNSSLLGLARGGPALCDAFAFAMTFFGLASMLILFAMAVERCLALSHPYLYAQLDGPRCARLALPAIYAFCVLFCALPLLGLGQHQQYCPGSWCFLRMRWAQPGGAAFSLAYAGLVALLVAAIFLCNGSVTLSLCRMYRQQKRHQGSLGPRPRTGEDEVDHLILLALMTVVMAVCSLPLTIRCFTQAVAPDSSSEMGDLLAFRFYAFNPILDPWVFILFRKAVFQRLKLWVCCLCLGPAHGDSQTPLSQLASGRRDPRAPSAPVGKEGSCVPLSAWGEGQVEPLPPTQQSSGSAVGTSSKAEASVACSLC

SMILES | IC50 [1] [µM] | IC50 [2] [µM] | further results
COc1ccc(CC(=O)O)cc1-c1ccccc1CN1C(=O)O[C@H](c2ccccc2)[C@@H]1C | 0.88 | 2 | 
C[C@H]1[C@@H](c2ccccc2)OC(=O)N1Cc1cc(C(F)(F)F)ccc1-c1ccccc1CC(=O)O | 41 | 62 | 
COC(=O)N(CCc1ccccc1)Cc1cc(C(F)(F)F)ccc1-c1cc(CC(=O)O)ccc1OC | 0.024 | 0.062 | 
C[C@H]1[C@@H](c2ccccc2)OC(=O)N1Cc1cc(F)ccc1-c1ccc(CC(=O)O)cc1 | 0.36 | 1.8 | 
C[C@H]1[C@@H](c2ccccc2)OC(=O)N1Cc1cc(C(F)(F)F)ccc1-c1cccc(CCC(=O)O)c1 | 9.8 | 75 | 
C[C@H]1[C@@H](c2ccccc2)OC(=O)N1Cc1cc(C(F)(F)F)ccc1-c1ccccc1CCC(=O)O | 11 | 38 | 
COc1ccc(CC(=O)O)cc1-c1ccc(C(F)(F)F)cc1CNCCc1ccccc1 | 3.4 | 11 | 
C[C@H]1[C@@H](c2ccccc2)OC(=O)N1Cc1cc(C(F)(F)F)ccc1-c1cccc(CC(=O)O)c1 | 0.34 | 3 | 
COc1ccc(CC(=O)O)cc1-c1ccc(F)cc1CN1C(=O)O[C@H](c2ccccc2)[C@@H]1C | 0.36 | 1.3 | 
C[C@H]1[C@@H](c2ccccc2)OC(=O)N1Cc1cc(C(F)(F)F)ccc1-c1cccc(C(=O)O)c1 | 27 | 91 | 
COc1ccc(-c2cc(CC(=O)O)ccc2OC)c(CN2C(=O)O[C@H](c3ccccc3)[C@@H]2C)c1 | 1.3 | 6.1 | 
COc1ccc(CC(=O)O)cc1-c1ccc(C(F)(F)F)cc1CNC(=O)OCc1ccccc1 | 0.045 | 0.238 | 
CCN(Cc1cc(C(F)(F)F)ccc1-c1cc(CC(=O)O)ccc1OC)C(=O)OCc1ccccc1 |  |  | IC50 [3]: 4 µM; IC50 [4]: 23 µM; IC50 [5]: 56.2 µM; IC50 [6]: 18 µM; IC50 [7]: 18 µM; IC50 [8]: > 30 µM; half-life [10]: 8.7 h; half-life [11]: 7.4 h; bioavailability [12]: 89%; Activity [13]: Active; bioavailability [14]: 77%
COc1ccc(CC(=O)O)cc1-c1ccc(C(F)(F)F)cc1CN1C(=O)O[C@H](c2ccccc2)[C@@H]1C | 0.18 | 4.5 | IC50 [3]: 31.3 µM; IC50 [4]: 63.7 µM; IC50 [6]: > 30 µM; IC50 [7]: > 30 µM; IC50 [8]: > 30 µM

Further compounds by falling IC50 [1], results first:

IC50 [1] [µM] | IC50 [2] [µM] | SMILES | further results
0.011 | 0.053 | COc1ccc(CC(=O)O)cc1-c1ccc(C(F)(F)F)cc1CN(C(=O)OCc1ccccc1)C1CCCC1 | 
0.009 | 0.016 | CCN(Cc1cc(C(F)(F)F)ccc1-c1cc(CC(=O)O)ccc1OC)C(=O)OC | IC50 [3]: 36.4 µM; IC50 [4]: 67.4 µM; IC50 [6]: > 30 µM; IC50 [7]: > 30 µM; IC50 [8]: > 30 µM; inhibition at 10 µM [9]: 5.9%
0.008 | 0.031 | COC(=O)N(Cc1ccccc1)Cc1cc(C(F)(F)F)ccc1-c1cc(CC(=O)O)ccc1OC | IC50 [3]: 12.6 µM; IC50 [4]: 62.4 µM; IC50 [6]: > 30 µM; IC50 [7]: > 30 µM; IC50 [8]: > 30 µM; inhibition at 10 µM [9]: 1.2%
0.004 | 0.018 | COc1ccc(CC(=O)O)cc1-c1ccc(C(F)(F)F)cc1CN(C)C(=O)OCc1ccccc1 | 
0.003 | 0.011 | CCN(Cc1cc(C(F)(F)F)ccc1-c1cc(CC(=O)O)ccc1OC)C(=O)OCc1ccccc1Cl | 
0.003 | 0.007 | CCN(Cc1cc(C(F)(F)F)ccc1-c1cc(CC(=O)O)ccc1OC)C(=O)OCc1ccc(Cl)cc1 | IC50 [3]: 4 µM; IC50 [4]: 11.3 µM; IC50 [5]: 33 µM; IC50 [6]: 21 µM; IC50 [7]: 18 µM; IC50 [8]: > 30 µM; inhibition at 10 µM [9]: 22%
0.003 | 0.011 | CCN(Cc1cc(C(F)(F)F)ccc1-c1cc(CC(=O)O)ccc1OC)C(=O)OCc1cc(F)cc(F)c1 | 
0.002 | 0.01 | CCN(Cc1cc(C(F)(F)F)ccc1-c1cc(CC(=O)O)ccc1OC)C(=O)OCc1cccc(Cl)c1 | 
